GRK2 inh – human GRK2 inhibition via aptamer displacement; AID 488847; inhibition of aptamer binding, % at 10 µM; actives 0.59% (n = 330,000); P25098; bead flow cytometry, FAM-aptamer displacement from GRK2;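 active = inhibition of aptamer binding above 40%, roughly 3 SD of noise, on plates passing a quality check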;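 note: median bead fluorescence of bound FAM aptamer so fluorescent compounds give negative values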
Target sequence (P25098 whole entry, looked up): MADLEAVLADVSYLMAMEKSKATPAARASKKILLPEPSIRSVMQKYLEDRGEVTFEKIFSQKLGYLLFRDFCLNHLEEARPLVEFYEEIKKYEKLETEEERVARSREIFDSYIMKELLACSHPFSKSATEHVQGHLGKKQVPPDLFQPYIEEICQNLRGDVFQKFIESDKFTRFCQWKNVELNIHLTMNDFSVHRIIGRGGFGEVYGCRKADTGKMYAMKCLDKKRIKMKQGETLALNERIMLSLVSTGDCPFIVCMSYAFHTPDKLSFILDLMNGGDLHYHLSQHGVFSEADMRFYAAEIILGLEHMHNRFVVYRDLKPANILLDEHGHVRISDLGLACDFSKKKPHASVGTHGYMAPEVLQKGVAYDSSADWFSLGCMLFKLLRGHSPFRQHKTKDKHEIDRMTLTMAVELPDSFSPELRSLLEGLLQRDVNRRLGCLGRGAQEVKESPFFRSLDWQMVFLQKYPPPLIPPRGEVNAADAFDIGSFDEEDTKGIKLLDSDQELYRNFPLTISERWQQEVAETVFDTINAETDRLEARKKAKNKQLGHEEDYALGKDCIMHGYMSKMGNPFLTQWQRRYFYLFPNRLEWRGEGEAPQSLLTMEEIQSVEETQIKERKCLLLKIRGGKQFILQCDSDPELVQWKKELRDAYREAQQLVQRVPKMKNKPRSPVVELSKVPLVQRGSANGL
EBV gp42 block – inhibitors of Epstein-Barr virus glycoprotein 42 | Q1HVG2 | Fluorescence polarization binding assay, mP read-out | inhibition, % (tested at 21.74 µM) | actives 0.42% (n = 220,000); in the data active = inhibition above about 50%
Keap1 Nrf2 FP – Keap1-Nrf2 (human) interaction inhibition; Q14145; actives 0.15% (n = 340,000); inhibition, % at 9.4 µM; Keap1 Kelch-Nrf2 peptide fluorescence polarization, 1536-well; in the data active = inhibition above about 12%;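 note: human Keap1 Kelch domain with fluorescein labeled Nrf2 9mer peptide probe; 0% = neutral control wells and 100% = peptide positive control; higher means more block of Keap1 binding to Nrf2 peptide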
T cell HTS – modulates CD8 T cell binding to vesicles | AID 2052 | actives 0.068% (n = 330,000) | 2C CD8+ T cell-vesicle binding, flow cytometry; hits give low values | response (vesicle binding), % at 7 µM;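 active = response, share of CD8 T cells binding vesicles, and their 90th percentile fluorescence all below set limits, cut at about 80% in these data, passing the limit was not always enough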;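 note: values below 100% mean blocked vesicle binding to the CD8+ T cells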
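incubation = binding step 1.5 h, 37 °C, antibody labelling 20 min, ice | test system = 2C mouse CD8+ T cells | read-out basis = percent CD8+ FL2 mean versus row control | controls = Peptide-free naked vesicles (low) and QL9 vesicles with 0.7% DMSO vehicle (high) | detection = flow cytometry of vesicle-bound cells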
MEX-5 binding – C. elegans MEX-5 TCR-2 RNA binding activity; MEX-5/FITC-TCR2 RNA binding, fluorescence polarization; hits give low values; Q9XUB2; activity score (negative = inhibition of binding), % at 10 µM; AID 1832; actives 0.38% (n = 300,000);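 active = inhibition past about -25% in most replicates, and total fluorescence under double the plate's negative control median, limit read from the data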;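 note: 0% = DMSO and -100% = 5 µM competing unlabeled TCR2 RNA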
LANA DNA inh – inhibitors of KSHV LANA C-terminal domain DNA binding. actives 0.078% (n = 340,000). inhibition, % at 9 µM. MBP-C-LANA/FAM-LBS DNA binding, fluorescence polarization;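 active = highest replicate inhibition at or above 60% at 9 µM, even if other replicates fall short; inactive = all replicates below 60% inhibition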;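 note: 0% = neutral control wells and 100% = 4 µM acridine orange control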
GRK2 CP1 – human GRK2 inhibition confirmation, cherry pick 1; AID 504451; bead-bound GRK2, FAM-aptamer displacement, flow cytometry; shares compounds with GRK2 inh; actives 4% (n = 2,000); aptamer displacement, % at 10 µM;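 active = aptamer displacement above 40%, near three times the noise of non-fluorescent compounds, on plates passing quality checks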;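 note: negative values mostly reflect intrinsic compound fluorescence rather than true enhancement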
FAM quench CP1 – aptamer fluorescence quenching in GRK2 counter-screen | shares compounds with GRK2 inh | Carboxyfluorescein RNA aptamer on beads, flow cytometry quenching; hits give low values | fluorescence response (% of DMSO), % at 10 µM | 2,000 tested, under 10 active;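 active = compounds that quench the bead-bound fluorescent RNA probe, cutting fluorescence to under half of the solvent control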;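 note: counterscreen run without GRK2 so only probe quenching by compound is measured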
GRK2 CP2 – confirmation of human GRK2 inhibitors binding RNA aptamer site; shares compounds with GRK2 inh; bead-bound GRK2, FAM-aptamer displacement, flow cytometry; inhibition of aptamer binding, % at 10 µM; 360 tested, under 10 active;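 active = inhibition of aptamer binding above 40%, about triple the noise seen with nonglowing compounds, on plates passing quality control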;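 note: negative values mostly come from compounds that fluoresce themselves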
FAM quench SP – quenches fluorescent RNA aptamer, GRK2 hit artifact; shares compounds with GRK2 inh; carboxyfluorescein RNA aptamer beads, flow cytometry quenching; hits give low values; fluorescence response vs DMSO, % at 10 µM; 360 tested, under 10 active;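 active = response vs DMSO under 50%, meaning signal dropped by over half, treated as fluorescence quencher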;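 note: labelled aptamer on streptavidin beads without GRK2 as a quench counter-screen; 100% = bead fluorescence of DMSO wells and lower means quenching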
The depositor's hits bear a star; i = inactive; · = not tested or not shown; ! = not active in a repeat. Hits are enriched below; roughly 1.3% of the tested compounds scored in any of these assays.

SMILES	GRK2 inh	EBV gp42 block	Keap1 Nrf2 FP	T cell HTS	MEX-5 binding	LANA DNA inh	GRK2 CP1	FAM quench CP1	others
COC(CNC(=O)CN1CCN(Cc2ccc(F)cc2Cl)C1=O)OC	17	·	-2	289	0	0	-3	96
Cc1ccc(CNC(=O)c2cccc(OCc3c(C)noc3C)c2)cc1	1	-13	-5	403	0	0	-3	95
CCCc1c(C)[nH]c2ccc(NC(C)=O)cc2c1=O	74*	-18	-8	436	-1	-1	0	110
COc1ccc(CC(=O)Nc2ccc(S(=O)(=O)Nc3ncccn3)cc2)cc1OC	0	7	-4	140	1	1	·	·
COc1ccc(CCN2CCCn3c2nc2c3c(=O)n(CC(C)C)c(=O)n2C)cc1OC	54*	·	3	155	0	1	0	105
COc1ccc(S(=O)(=O)N2CCN(Cc3cccc(Cl)c3)CC2)cc1	1	-5	-3	518	1	1	·	·
CS(=O)(=O)Nc1ccc2c(c1)ncn2CCc1ccccc1	0	·	0	298	0	0	·	·
CN1CCN(C(=S)SCC(=O)Nc2nc(-c3ccccc3)c(-c3ccccc3)o2)CC1	100*	17	-7	310	0	-1	·	·	GRK2 CP2=-4;FAM quench SP=98
COC(=O)C1C2CCCCC1C(=O)O2 (stereo unspecified)	·	·	-4	·	·	-2	·	·
COc1ccc(F)cc1S(=O)(=O)NCC(c1ccco1)N1CCc2ccccc2C1 (stereo unspecified)	0	·	0	276	2	1	·	·
Cc1ccc(/C=C2\SC(=S)N(C3CCS(=O)(=O)C3)C2=O)o1 (stereo unspecified)	43*	-39	-1	100	-1	2	7	104
COCCCn1c(-c2ccc(S(=O)(=O)N3CCOCC3)cc2)csc1=Nc1ccccc1	0	-1	-3	246	3	0	·	·
O=C(O)c1cc(-c2ccco2)nc2ccc(Br)cc12	55*!	2	2	331	-17	33	8	94
O=S(=O)(c1ccccc1OC(F)(F)F)N1CCN(c2ccnc3cc(Cl)ccc23)CC1	77*	·	0	262	0	-2	·	·	GRK2 CP2=16;FAM quench SP=101
CC1Sc2ccc(S(=O)(=O)CCC(=O)Nc3ccc(C(C)C)cc3)cc2NC1=O (stereo unspecified)	0	·	3	107	1	0	·	·
CCCCN(C(=O)c1cccc(-n2cccc2)c1)c1c(N)n(Cc2ccccc2)c(=O)[nH]c1=O	46*	·	-3	202	0	-1	10	97
CC(C)(C)OC(=O)NCCCC1=CC2=CC(=O)C(C)(O)C(=O)C2=CO1 (stereo unspecified)	0	·	·	778	-20	·	·	·
CC1CCCC(NC(=O)CNCc2ccccc2F)C1C (stereo unspecified)	4	-12	-3	214	-1	-2	·	·
c1ccc(CSc2nnc(-c3ccco3)n2Cc2ccco2)cc1	3	-3	0	546	-5	0	·	·
COc1ccc([C@H]2Cc3cccc(O)c3C(=O)O2)cc1O	85*	·	-7	109	·	1	-2	104
CCc1nonc1NC(=O)COc1cc(C)c(Cl)c(C)c1	70*	·	-4	420	-2	-1	-3	97
